Data published in ChEMBL document CHEMBL5376013, “Design, synthesis and biological evaluation of novel morpholinopyrimidine-5-carbonitrile derivatives as dual PI3K/mTOR inhibitors” (RSC Med Chem, 2024).

Legend:
Assay type in all cases: functional
Conditions in all cases: read-out: GI
U-251 = test: Antitumor activity against human U-251 cells assessed as growth inhibition at 10 uM relative to control
Procedure, shortened: (§1)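 Drug exposure 48 h at 37 °C, 5% CO2. Adherent cells fixed with cold TCA (10% final), suspension cells with TCA (16% final). Stained with 0.4% SRB in 1% acetic acid, dissolved in 10 mM Tris, A515. Growth relative to time-zero and untreated control.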

SNB-75 = test: Antitumor activity against human SNB-75 cells assessed as growth inhibition at 10 uM relative to control; procedure, shortened: as §1
SK-MEL-2 = test: Antitumor activity against human SK-MEL-2 cells assessed as growth inhibition at 10 uM relative to control
Procedure, shortened: (§2)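 After drug addition, plates were incubated 48 h at 37 °C under 5% CO2. Adherent cells were fixed with cold TCA (10% final, 60 min, 4 °C) and suspension cells with 16% final TCA. Staining used 0.4% SRB in 1% acetic acid, solubilized in 10 mM trizma, read at A515. Percent growth was calculated from time-zero, control and treated absorbances.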

UO-31 = test: Antitumor activity against human UO-31 cells assessed as growth inhibition at 10 uM relative to control; procedure, shortened: as §1
SW-620 = test: Antitumor activity against human SW-620 cells assessed as growth inhibition at 10 uM relative to control; procedure, shortened: as §1
HCT-15 = test: Antitumor activity against human HCT-15 cells assessed as growth inhibition at 10 uM relative to control; procedure, shortened: as §2
IGROV-1 = test: Antitumor activity against human IGROV-1 cells assessed as growth inhibition at 10 uM relative to control; procedure, shortened: as §2
BT-549 = test: Antitumor activity against human BT-549 cells assessed as growth inhibition at 10 uM relative to control; procedure, shortened: as §2
SK-MEL-5 = test: Antitumor activity against human SK-MEL-5 cells assessed as growth inhibition at 10 uM relative to control; procedure, shortened: as §1
MCF7 = test: Antitumor activity against human MCF7 cells assessed as growth inhibition at 10 uM relative to control; procedure, shortened: as §2
K562 = test: Antitumor activity against human K562 cells assessed as growth inhibition at 10 uM relative to control; procedure, shortened: as §2
CAKI-1 = test: Antitumor activity against human CAKI-1 cells assessed as growth inhibition at 10 uM relative to control; procedure, shortened: as §2
MOLT-4 = test: Antitumor activity against human MOLT-4 cells assessed as growth inhibition at 10 uM relative to control; procedure, shortened: as §2
HT-29 = test: Antitumor activity against human HT-29 cells assessed as growth inhibition at 10 uM relative to control; procedure, shortened: as §2
NCI-H226 = test: Antitumor activity against human NCI-H226 cells assessed as growth inhibition at 10 uM relative to control; procedure, shortened: as §2
KM12 = test: Antitumor activity against human KM12 cells assessed as growth inhibition at 10 uM relative to control; procedure, shortened: as §2
HCC 2998 = test: Antitumor activity against human HCC 2998 cells assessed as growth inhibition at 10 uM relative to control; procedure, shortened: as §2
RPMI-8226 = test: Antitumor activity against human RPMI-8226 cells assessed as growth inhibition at 10 uM relative to control; procedure, shortened: as §2
SF-539 = test: Antitumor activity against human SF-539 cells assessed as growth inhibition at 10 uM relative to control; procedure, shortened: as §2
786-0 = test: Antitumor activity against human 786-0 cells assessed as growth inhibition at 10 uM relative to control; procedure, shortened: as §2
OVCAR-8 = test: Antitumor activity against human OVCAR-8 cells assessed as growth inhibition at 10 uM relative to control; procedure, shortened: as §2
CCRF-CEM = test: Antitumor activity against human CCRF-CEM cells assessed as growth inhibition at 10 uM relative to control; procedure, shortened: as §2
T47D = test: Antitumor activity against human T47D cells assessed as growth inhibition at 10 uM relative to control; procedure, shortened: as §1
MDA-MB-435 = test: Antitumor activity against human MDA-MB-435 cells assessed as growth inhibition at 10 uM relative to control; procedure, shortened: as §2
OVCAR-5 = test: Antitumor activity against human OVCAR-5 cells assessed as growth inhibition at 10 uM relative to control; procedure, shortened: as §2
A549 = test: Antitumor activity against human A549 cells assessed as growth inhibition at 10 uM relative to control; procedure, shortened: as §2
OVCAR-3 = test: Antitumor activity against human OVCAR-3 cells assessed as growth inhibition at 10 uM relative to control; procedure, shortened: as §2
NCI-H522 = test: Antitumor activity against human NCI-H522 cells assessed as growth inhibition at 10 uM relative to control; procedure, shortened: as §2
SK-MEL-28 = test: Antitumor activity against human SK-MEL-28 cells assessed as growth inhibition at 10 uM relative to control; procedure, shortened: as §1
HOP-62 = test: Antitumor activity against human HOP-62 cells assessed as growth inhibition at 10 uM relative to control; procedure, shortened: as §2
NCI-H23 = test: Antitumor activity against human NCI-H23 cells assessed as growth inhibition at 10 uM relative to control; procedure, shortened: as §2
MDA-MB-231 = test: Antitumor activity against human MDA-MB-231 cells assessed as growth inhibition at 10 uM relative to control; procedure, shortened: as §2
NCI-H322M = test: Antitumor activity against human NCI-H322M cells assessed as growth inhibition at 10 uM relative to control; procedure, shortened: as §2
NCI-H460 = test: Antitumor activity against human NCI-H460 cells assessed as growth inhibition at 10 uM relative to control; procedure, shortened: as §2
Hs-578T = test: Antitumor activity against human Hs-578T cells assessed as growth inhibition at 10 uM relative to control; procedure, shortened: as §2
RXF 393 = test: Antitumor activity against human RXF 393 cells assessed as growth inhibition at 10 uM relative to control; procedure, shortened: as §2
HCT-116 = test: Antitumor activity against human HCT-116 cells assessed as growth inhibition at 10 uM relative to control; procedure, shortened: as §2
COLO 205 = test: Antitumor activity against human COLO 205 cells assessed as growth inhibition at 10 uM relative to control; procedure, shortened: as §2
SNB-19 = test: Antitumor activity against human SNB-19 cells assessed as growth inhibition at 10 uM relative to control; procedure, shortened: as §1
SR = test: Antitumor activity against human SR cells assessed as growth inhibition at 10 uM relative to control; procedure, shortened: as §1
Malme-3M = test: Antitumor activity against human Malme-3M cells assessed as growth inhibition at 10 uM relative to control; procedure, shortened: as §2
EKVX = test: Antitumor activity against human EKVX cells assessed as growth inhibition at 10 uM relative to control; procedure, shortened: as §2
MDA-MB-468 = test: Antitumor activity against human MDA-MB-468 cells assessed as growth inhibition at 10 uM relative to control; procedure, shortened: as §2
SN12C = test: Antitumor activity against human SN12C cells assessed as growth inhibition at 10 uM relative to control; procedure, shortened: as §1
HL-60 = test: Antitumor activity against human HL-60 cells assessed as growth inhibition at 10 uM relative to control; procedure, shortened: as §2
LOX IMVI = test: Antitumor activity against human LOX IMVI cells assessed as growth inhibition at 10 uM relative to control; procedure, shortened: as §2

## N#Cc1c(-c2ccc(Cl)cc2)nc(N2NC(=O)CC2=N)nc1N1CCOCC1
U-251
  inhibition of growth at 10 µM: < 1%
SNB-75
  inhibition of growth at 10 µM: 24.3%
SK-MEL-2
  inhibition of growth at 10 µM: < 1%
UO-31
  inhibition of growth at 10 µM: 24.6%
SW-620
  inhibition of growth at 10 µM: < 1%
HCT-15
  inhibition of growth at 10 µM: < 1%
IGROV-1
  inhibition of growth at 10 µM: < 1%
BT-549
  inhibition of growth at 10 µM: < 1%
SK-MEL-5
  inhibition of growth at 10 µM: < 1%
MCF7
  inhibition of growth at 10 µM: 1%
K562
  inhibition of growth at 10 µM: < 1%
CAKI-1
  inhibition of growth at 10 µM: < 1%
MOLT-4
  inhibition of growth at 10 µM: < 1%
HT-29
  inhibition of growth at 10 µM: < 1%
NCI-H226
  inhibition of growth at 10 µM: < 1%
KM12
  inhibition of growth at 10 µM: < 1%
HCC 2998
  inhibition of growth at 10 µM: < 1%
RPMI-8226
  inhibition of growth at 10 µM: < 1%
SF-539
  inhibition of growth at 10 µM: < 1%
786-0
  inhibition of growth at 10 µM: < 1%
OVCAR-8
  inhibition of growth at 10 µM: < 1%
CCRF-CEM
  inhibition of growth at 10 µM: < 1%
T47D
  inhibition of growth at 10 µM: < 1%
MDA-MB-435
  inhibition of growth at 10 µM: < 1%
OVCAR-5
  inhibition of growth at 10 µM: < 1%
A549
  inhibition of growth at 10 µM: < 1%
OVCAR-3
  inhibition of growth at 10 µM: < 1%
NCI-H522
  inhibition of growth at 10 µM: 13.6%
SK-MEL-28
  inhibition of growth at 10 µM: < 1%
HOP-62
  inhibition of growth at 10 µM: < 1%
NCI-H23
  inhibition of growth at 10 µM: < 1%
MDA-MB-231
  inhibition of growth at 10 µM: < 1%
NCI-H322M
  inhibition of growth at 10 µM: < 1%
NCI-H460
  inhibition of growth at 10 µM: < 1%
Hs-578T
  inhibition of growth at 10 µM: < 1%
RXF 393
  inhibition of growth at 10 µM: < 1%
HCT-116
  inhibition of growth at 10 µM: < 1%
COLO 205
  inhibition of growth at 10 µM: < 1%
SNB-19
  inhibition of growth at 10 µM: < 1%
SR
  inhibition of growth at 10 µM: < 1%
Malme-3M
  inhibition of growth at 10 µM: 58%
EKVX
  inhibition of growth at 10 µM: < 1%
MDA-MB-468
  inhibition of growth at 10 µM: < 1%
SN12C
  inhibition of growth at 10 µM: < 1%
HL-60
  inhibition of growth at 10 µM: < 1%
LOX IMVI
  inhibition of growth at 10 µM: < 1%
